Source: ChEMBL document CHEMBL3785020, “Discovery of novel sesquistilbene indanone analogues as potent anti-inflammatory agents” (Eur J Med Chem, 2016)
pIC50: −log10 of the molar value. Converted amounts (≈) assume the structure as drawn. The source made the active and inactive calls. The calls are words filed in the database; no cut-off is given here.

Key:
[1] = test system: RAW264.7; test: Antiinflammatory activity against LPS-induced mouse RAW264.7 cells assessed as inhibition of NO production at 50 uM preincubated for 4 hrs followed by LPS stimulation for 24 hrs by Griess reaction; assay type: functional
How it was run: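 RAW264.7 cells in DMEM with 5% FBS at 37 °C and 5% CO2 were pretreated at 50 µM for 4 h, then stimulated with or without LPS (1 µg/mL) for 24 h. Nitrite in the supernatant was measured by Griess reagent at 540 nm against a NaNO2 standard curve. At least three independent experiments, each in duplicate; means ± SEM.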

[2] = test system: RAW264.7; test: Antiinflammatory activity against LPS-induced mouse RAW264.7 cells assessed as inhibition of NO production at preincubated for 4 hrs followed by LPS stimulation for 24 hrs by Griess reaction; assay type: functional, cell-based
How it was run: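 Cells were pretreated for 4 h, then stimulated with LPS (1 µg/mL) for 24 h. Supernatant was mixed with an equal volume of Griess reagent, and nitrite was read at 540 nm against a NaNO2 standard curve. IC50 was obtained by curve fitting.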

[3] = (§1) Acute toxicity in ip dosed Kunming mouse after 14 days by Bliss method; assay type: organism-based; details: Kunming, in vivo
[4] = test system: Mus musculus; test: Acute toxicity in ip dosed Kunming mouse assessed as mortality after 7 days by Bliss method; assay type: organism-based; details: in vivo, 168 h
[5] = test system: RAW264.7; test: Cytotoxicity against mouse RAW264.7 cells assessed as cell viability up to 50 uM by MTT assay; assay type: cell-based
How it was run: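 MTT assay after 12.5-50 µM treatment with LPS stimulation for 24 h. Medium was replaced, then MTT was added to a final 0.5 mg/mL and incubated 4 h at 37 °C. Formazan was dissolved in DMSO and absorbance read at 570 nm. At least three independent experiments in duplicate.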

[6] = Solubility in water at pH 1.2; assay type: physicochemical
[7] = Solubility in water at pH 6.8; assay type: physicochemical
[8] = Solubility in water at pH 7.4; assay type: physicochemical
[9] = Lipophilicity, logP of the compound; assay type: physicochemical; details: octanol/water
[10] = test system: Mus musculus; test: Acute toxicity in po dosed Kunming mouse after 14 days by Bliss method; details: in vivo, 336 h
[11] = test system: RAW264.7; test: Antiinflammatory activity against LPS-induced mouse RAW264.7 cells assessed as downregulation of iNOS expression preincubated for 4 hrs followed by LPS stimulation for 24 hrs by Western blot analysis; assay type: functional, cell-based
How it was run: (§2)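 Cells serum-starved overnight, pretreated at 12.5-50 µM, then stimulated with LPS 1 µg/mL for 24 h. Whole-cell lysates were made in RIPA buffer with protease and phosphatase inhibitors, and 30 µg protein was loaded. Blots used iNOS (1:500) or COX-2 (1:10000) antibodies with HRP secondary and ECL detection. Signals were normalised to β-actin and expressed as fold of control. At least three independent experiments, each in duplicate.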

[12] = test system: RAW264.7; test: Antiinflammatory activity against LPS-induced mouse RAW264.7 cells assessed as downregulation of COX2 expression preincubated for 4 hrs followed by LPS stimulation for 24 hrs by Western blot analysis; assay type: functional, cell-based; how it was run: as §2
[13] = test system: RAW264.7; test: Downregulation of TLR4 expression in LPS-induced mouse RAW264.7 cells preincubated with compound followed by LPS-stimulation for 45 mins by Western blot analysis; assay type: functional, cell-based
[14] = target: Transcription factor p65 (Mus musculus) (UniProt Q04207); test: Inhibition of LPS-stimulated NFkappaB p65 nuclear translocation in mouse RAW264.7 cells preincubated with compound followed by LPS-stimulation for 2 hrs by Western blot analysis; assay type: cell-based
How it was run: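 Cells were pretreated at 12.5-50 µM, then stimulated with LPS (1 µg/mL) for 2 h. Nuclear and cytoplasmic fractions were prepared with an extraction kit and blotted for NF-κB p65 (1:1000). β-actin was the cytoplasmic loading control and lamin the nuclear one. At least three independent experiments in duplicate.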

[15] = test system: RAW264.7; test: Effect of ERK phosphorylation in LPS-induced mouse RAW264.7 cells preincubated with the compound followed by LPS-stimulation for 45 mins by Western blot analysis; assay type: cell-based
[16] = test system: RAW264.7; test: Inhibition of JNK phosphorylation in LPS-induced mouse RAW264.7 cells preincubated with the compound followed by LPS-stimulation for 45 mins by Western blot analysis; assay type: cell-based
[17] = target: MAP kinase p38 (Mus musculus) (UniProt P47811+O08911+Q9WUI1+Q9Z1B7); test: Effect of p38 phosphorylation in LPS-induced mouse RAW264.7 cells preincubated with the compound followed by LPS-stimulation for 45 mins by Western blot analysis; assay type: cell-based
[18] = test system: Mus musculus; test: as §1; assay type: organism-based; details: in vivo, 336 h

Sequence of Transcription factor p65 (Mus musculus) (Q04207 whole entry): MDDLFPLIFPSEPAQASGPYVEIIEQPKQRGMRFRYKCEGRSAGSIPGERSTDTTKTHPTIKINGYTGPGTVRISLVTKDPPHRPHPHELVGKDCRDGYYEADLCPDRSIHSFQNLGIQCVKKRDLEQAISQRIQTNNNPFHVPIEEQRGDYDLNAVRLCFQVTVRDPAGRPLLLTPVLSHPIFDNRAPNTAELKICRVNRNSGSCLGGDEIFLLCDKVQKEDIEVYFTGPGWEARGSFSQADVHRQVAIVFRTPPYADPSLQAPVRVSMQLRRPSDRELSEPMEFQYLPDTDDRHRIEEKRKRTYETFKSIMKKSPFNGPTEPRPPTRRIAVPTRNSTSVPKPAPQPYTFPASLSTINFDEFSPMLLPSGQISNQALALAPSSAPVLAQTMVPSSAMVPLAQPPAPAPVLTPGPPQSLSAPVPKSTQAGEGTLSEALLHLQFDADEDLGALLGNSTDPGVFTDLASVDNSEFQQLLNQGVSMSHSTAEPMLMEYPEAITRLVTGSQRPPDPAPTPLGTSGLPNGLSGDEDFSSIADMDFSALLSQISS

COc1cc(OC)cc(C2C(O)c3cc(OC)cc(OC)c3C2c2ccccc2)c1 (configuration not stated)
inhibition at 50 µM [1]: 76.3%

COc1ccc([C@@H]2C(=O)c3ccc(OC)cc3[C@H]2c2ccc(F)cc2)cc1
inhibition at 50 µM [1]: 85.9%

COc1cc(OC)cc([C@@H]2C(=O)c3cc(OC)cc(OC)c3[C@H]2c2ccc(C)cc2)c1
inhibition at 50 µM [1]: 83.3%

COc1ccc(C2C(=O)c3ccc(OC)cc3C2c2ccccc2)cc1 (racemic) [listing 1 of 2 here]
inhibition at 50 µM [1]: 87.6%
pIC50 ([2]; Mus musculus, RAW264.7): 4.63
LD50 at 336 h [3]: 275 mg/kg
Activity [4]: Toxic
Activity [5]: Non-toxic
solubility [6]: 38.3 µg/mL (≈ 111 µM)
solubility [7]: 68.7 µg/mL (≈ 199 µM)
solubility [8]: 46.5 µg/mL (≈ 135 µM)
logP [9]: 1.77
Activity [10]: Dose-dependent effect

COc1ccc(C2C(=O)c3ccc(OC)cc3C2c2ccccc2)cc1 (racemic) [listing 2 of 2 here]
inhibition [2]: Dose-dependent effect
Activity [11]: Dose-dependent effect
Activity [12]: Dose-dependent effect
Activity [13]: Dose-dependent effect
inhibition [14]: Dose-dependent effect
Activity [15]: inactive
inhibition [16]: Dose-dependent effect
Activity [17]: inactive

COc1ccc([C@@H]2c3c(OC)cc(OC)cc3C(=O)[C@H]2c2cc(OC)cc(OC)c2)cc1 (relative stereo)
inhibition at 50 µM [1]: 61%

COc1cc(OC)cc([C@@H]2C(=O)c3cc(OC)cc(OC)c3[C@H]2c2ccccc2)c1 (relative stereo)
inhibition at 50 µM [1]: 69.2%

COc1cc(OC)cc([C@@H]2C(=O)c3cc(OC)cc(OC)c3[C@H]2c2ccc(F)cc2)c1 (relative stereo)
inhibition at 50 µM [1]: 77.3%

COc1cc(OC)cc([C@@H]2C(=O)c3cc(OC)cc(OC)c3[C@H]2c2ccc(C(F)(F)F)cc2)c1 (relative stereo)
inhibition at 50 µM [1]: 71.8%

COc1cc(OC)cc([C@@H]2C(=O)c3cc(OC)cc(OC)c3[C@H]2c2cccc(F)c2)c1 (relative stereo)
inhibition at 50 µM [1]: 65.7%

CCOC(=O)[C@@H]1c2c(OC)cc(OC)cc2C(=O)[C@H]1c1cc(OC)cc(OC)c1 (relative stereo)
inhibition at 50 µM [1]: 64.6%

COc1cc(OC)cc([C@@H]2C(=O)c3cc(OC)cc(OC)c3[C@H]2c2ccc(OCc3ccccc3)cc2)c1 (relative stereo)
inhibition at 50 µM [1]: 65.8%

COc1cc(OC)cc([C@@H]2C(=O)c3cc(OC)cc(OC)c3[C@H]2C2CCCCC2)c1 (relative stereo)
inhibition at 50 µM [1]: 77.3%

COc1cc(OC)cc([C@@H]2C(=O)c3cc(OC)cc(OC)c3[C@H]2c2ccc(-c3ccccc3)cc2)c1 (relative stereo)
inhibition at 50 µM [1]: 73.9%

COc1ccc([C@@H]2C(=O)c3ccc(OC)cc3[C@H]2c2ccc(C)cc2)cc1 (relative stereo)
inhibition at 50 µM [1]: 47.4%

COc1ccc([C@@H]2C(=O)c3ccc(OC)cc3[C@H]2c2ccc(C(F)(F)F)cc2)cc1 (relative stereo)
inhibition at 50 µM [1]: 80%

COc1ccc([C@@H]2C(=O)c3ccc(OC)cc3[C@H]2c2cc(OC)cc(OC)c2)cc1 (relative stereo)
inhibition at 50 µM [1]: 51.6%

COc1cc(OC)cc([C@@H]2C(=O)c3cc(OC)cc(OC)c3[C@H]2c2ccc3ccccc3c2)c1 (relative stereo)
inhibition at 50 µM [1]: 47.4%

CCOc1ccc([C@@H]2c3cc(OC)ccc3C(=O)[C@H]2c2ccc(OC)cc2)cc1 (relative stereo)
inhibition at 50 µM [1]: 84.4%

COc1ccc([C@@H]2C(=O)c3ccc(OC)cc3[C@H]2c2cccc(F)c2)cc1 (relative stereo)
inhibition at 50 µM [1]: 80%

COc1ccc([C@@H]2C(=O)c3ccc(OC)cc3[C@H]2C2CCCCC2)cc1 (relative stereo)
inhibition at 50 µM [1]: 85.7%

COc1cc(OC)cc([C@@H]2c3c(OC)cc(OC)cc3C(=O)[C@H]2c2cc(OC)cc(OC)c2)c1 (relative stereo)
inhibition at 50 µM [1]: 59.4%

CCOc1ccc([C@@H]2c3c(OC)cc(OC)cc3C(=O)[C@H]2c2cc(OC)cc(OC)c2)cc1 (relative stereo)
inhibition at 50 µM [1]: 80.9%

COc1ccc([C@@H]2C(=O)c3ccc(OC)cc3[C@H]2c2ccc3ccccc3c2)cc1 (relative stereo)
inhibition at 50 µM [1]: 58.7%

COc1cc(OC)cc([C@@H]2C(=O)c3cc(OC)cc(OC)c3[C@H]2Cc2ccccc2)c1 (relative stereo)
inhibition at 50 µM [1]: 86.9%

COc1ccc([C@@H]2c3cc(OC)ccc3C(=O)[C@H]2c2ccc(OC)cc2)cc1 (relative stereo)
inhibition at 50 µM [1]: 79.3%

COc1ccc([C@@H]2C(=O)c3ccc(OC)cc3[C@H]2c2ccc(OC(F)(F)F)cc2)cc1 (relative stereo)
inhibition at 50 µM [1]: 76.3%

COc1cc(OC)cc([C@@H]2C(=O)c3cc(OC)cc(OC)c3[C@H]2c2ccc(OC(F)(F)F)cc2)c1 (relative stereo)
inhibition at 50 µM [1]: 65.6%

COc1cc(OC)cc([C@@H]2C(=O)c3cc(OC)cc(OC)c3[C@H]2c2ccc(O)cc2)c1 (relative stereo)
inhibition at 50 µM [1]: 65.6%

COc1ccc([C@@H]2C(=O)c3ccc(OC)cc3[C@H]2c2ccc(-c3ccccc3)cc2)cc1 (relative stereo)
inhibition at 50 µM [1]: 57.5%

COc1ccc(C2C(=O)c3ccc(OC)cc3C2c2ccccc2)cc1 (single isomer, unassigned; (+)) [listing 1 of 2 here]
pIC50 ([2]; raw264.7): 4.63

COc1ccc(C2C(=O)c3ccc(OC)cc3C2c2ccccc2)cc1 (single isomer, unassigned; (+)) [listing 2 of 2 here]
inhibition [2]: Dose-dependent effect

COc1ccc(C2C(=O)c3ccc(OC)cc3C2c2ccccc2)cc1 (single isomer, unassigned; (-)) [listing 1 of 2 here]
pIC50 ([2]; raw264.7): 4.63
LD50 [18]: 275 mg/kg

COc1ccc(C2C(=O)c3ccc(OC)cc3C2c2ccccc2)cc1 (single isomer, unassigned; (-)) [listing 2 of 2 here]
inhibition [2]: Dose-dependent effect

Oc1ccc(/C=C/c2cc(O)cc(O)c2)cc1 [RESVERATROL]
inhibition at 50 µM [1]: 35%
